CYP2C9 activ: CYP2C9 (human) activation | recombinant CYP2C9, luciferin-H conversion, luminescence; stronger effect = higher value; factor 1 = untreated enzyme, 0 = blocked | activation factor at 5 µM | 96,000 tested, 1.4% active;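 active means activation factor of 2 or more for CYP2C9 at a 5 µM dose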
CYP2C9 inhib: inhibitors of human CYP2C9; P11712; CYP2C9 Supersomes, luciferin-H conversion, luminescence; inhibition, % at 5 µM; 96,000 tested, 20% active; AID 777;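 active means blocking of liver enzyme CYP2C9 beyond about 50% at 5 µM, limit read from the data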
Cav3 T inh: inhibitors of human Cav3.2 T-type calcium channel; O95180; Cav3.2-expressing cells, Fluo-4 calcium fluorescence FDSS; stronger effect = lower value; B-score at 10 µM; AID 449739; 100,000 tested, 4% active;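 active means single-dose well whose peak fluorescence ratio is a statistical outlier from its plate by either plate-standardised score or position-corrected B-score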
HIV Rev-RRE inh: inhibitors of HIV-1 Rev-RRE RNA interaction. P05866. AID 704. inhibition, % at 8 µM. 97,000 tested, 0.79% active. Rev peptide-RRE RNA binding, FRET;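 active means inhibition above the screen-wide mean plus 3 SD, cut at about 35% in these data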
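Assay system: labelled RRE RNA duplex and labelled Rev peptide / Medium: HEPES pH 7.5 salt buffer with EDTA / Reagent: labelled Rev peptide / Schedule: 5 + 15 min at 25 °C / Signal: FRET, excitation 480 nm, emission 540 nm donor and 671 nm acceptor / Benchmarks: DMSO and neomycin B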
CYP2C19 act: activators of human cytochrome P450 2C19 | P33261 | activation factor at 5 µM | 96,000 tested, under 10 active | recombinant CYP2C19, luciferin-H EGE luminescence; stronger effect = higher value; 0 = fully inhibited enzyme, 1 = untreated enzyme;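 active means activation factor of at least 2 at 5 µM in the primary screen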
CYP2C19 inhib: blocks human cytochrome P450 2C19; P33261; CYP2C19 Supersomes, luciferin-H EGE luminescence, 30 min; inhibition, % at 5 µM; 96,000 tested, 21% active; AID 778;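 active means CYP2C19 inhibition above a set limit at 5 µM in the primary screen, cut at about 50% in these data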
Numbers stand for hits; 0 = inactive; - = no result shown; [ ] = remark or other dose. Sampled rows, rich in hits. Any-hit rate of the full collection: about 27%.

SMILES	CYP2C9 activ	CYP2C9 inhib	Cav3 T inh	HIV Rev-RRE inh	CYP2C19 act	CYP2C19 inhib
CCNC(=O)COc1ccc(Br)cc1Cl	0	57	0	0	0	73
Cc1cc(O)c(NC(=O)c2ccco2)cc1C	0	0	0	0	0	0
CN1CCc2c(sc3ncn4nc(-c5ccccc5O)nc4c23)C1	0	0	-	0	0	0
COc1ccc(Nc2oc(-c3cccs3)nc2C#N)cc1	0	0	-4.4	0	0	0
COc1ccc(N2CCC(CNC(=O)Nc3ccc(OC)cc3OC)C2)cc1 (configuration not stated)	0	0	-	0	0	62
Cn1nc(-c2ccc(OCC(=O)Nc3cccnc3)cc2)c2ccccc2c1=O	0	71	0	0	0	0
O=C1c2cc(S(=O)(=O)NCCCO)ccc2-c2ccc(S(=O)(=O)NCCCO)cc21	0	58	-	0	0	0
COc1ccc(C2(O)CC3CCC(C2)N3c2cc(C)nc(-c3ccccc3)n2)cc1 (configuration not stated)	0	93	0	0	0	53
C=CCNC(=S)NNC(=O)c1cccn(Cc2ccc(Cl)c(Cl)c2)c1=O	0	0	-5.9	0	0	0
O=c1[nH]c(CN2CCN(c3ccccc3Cl)CC2)nc2ccsc12	0	0	0	0	0	0
O=C(Cn1nc(C(F)(F)F)c2c1CCC2)N1CCN(c2ccccc2)CC1	2.3	0	0	0	0	89
COCCn1c(C)cc(C(=O)CSc2nnc3ccccn23)c1C	0	0	0	0	0	71
Cc1cc(C)cc(SCc2noc(C(=O)NCc3ccccc3)c2C(=O)NCc2ccccc2)c1	-	-	0	-	-	-
Cc1cc2c(=O)n(Cc3ccco3)c(SCC(=O)N3CCCc4ccccc43)nc2s1	0	90.5	0	0	0	0
CCSc1nnc(Nc2ccccc2)s1	0	0	0	0	0	0
CCCc1c(CC)c(=N)c2ccccc2n1C	0	0	0	0	0	0
COc1ccc(OC)c(NC(=O)C2CC(C)=C(C)CC2C(=O)O)c1 (configuration not stated)	0	61	0	0	0	0
O=C(Cn1nc(C(F)(F)F)c2c1CCCC2)Nc1ccc2c(c1)OCO2	0	53	-4.9	0	0	87
COC(=O)C1=C(C)NC2=C(C(=O)CCC2)C1c1cccc(C)n1 (configuration not stated)	0	0	0	-	0	0
COc1ccc(C(=O)c2c(C)oc3ccc(O)c(CN4CCOCC4)c23)cc1	0	0	0	0	0	0
C=CCn1c(SCc2c(C)noc2C)nc2cc(C(=O)O)ccc2c1=O	-	-	0	0	-	-
CC1OC(Nc2cccc3ccccc23)C(O)C(O)C1O (configuration not stated)	0	0	0	0	0	0
COc1ccc(/C=N/NC(=O)C2CCN(c3ncc(C(F)(F)F)cc3Cl)CC2)cc1	0	0	0	0	0	0
CC(C)C1=NN2C(=N)CC(=O)N=C2S1	0	0	0	0	0	0
CC(=O)c1cn(CC(=O)NCc2cccnc2)c2ccccc12	0	83	0	0	0	77
SMILES	CYP2C9 activ	CYP2C9 inhib	Cav3 T inh	HIV Rev-RRE inh	CYP2C19 act	CYP2C19 inhib
C=CCn1c(=O)n2ncnc2c2c3c(sc21)CCCC3	0	0	-	0	0	0
CC(Nc1n[nH]c(=S)[nH]c1=O)C(=O)OCc1ccccc1 (configuration not stated)	0	89.8	0	-	0	0
O=C1Nc2ccc(NS(=O)(=O)c3cccs3)c3cccc1c23	0	89	-	0	0	89
COCCn1c(C)cc(C(=O)CSc2nc3ccccc3o2)c1C	0	0	0	0	0	0
Cc1ccc(C)c(-n2c(CNc3ccc(F)cc3)nnc2SCC(N)=O)c1	0	0	0	0	0	0
CCOC(=O)c1ccccc1NC(=O)COC(=O)C1=COCCO1	0	68	0	0	0	0
COc1ccc(-n2nnnc2SCC(=O)NCCc2ccc(OC)c(OC)c2)cc1	0	0	0	0	0	0
COc1ccccc1NC(=O)Nc1ccnn1Cc1cccs1	0	0	0	0	0	63
CCOC(=O)c1ccccc1NC1c2ccccc2C(=O)N1c1cc(C)ccn1 (configuration not stated)	0	83	0	0	0	96
NC(=O)c1cc(S(=O)(=O)NC2CCCCC2)co1	0	0	0	0	0	0
NCCN1CCN(CCN)CC1	0	0	0	0	0	0
O=C(Nc1ccccc1)N1CCN(c2ccc(C(F)(F)F)cn2)CC1	0	0	0	0	0	0
Cc1ccc(C)c(NC(=S)NC(NC(=O)Cc2ccccc2)C(Cl)(Cl)Cl)c1 (configuration not stated)	0	0	0	0	0	50
COc1ccc(CNS(=O)(=O)c2cc(OCC(N)=O)c(C)cc2Cl)cc1	0	0	0	0	0	0
Cc1ccc(C2=CC(c3ccc(N(C)C)cc3)n3nnnc3N2)cc1 (configuration not stated)	0	65	-	0	0	78
CCN1CCC(C(=O)NC2CCCC2)(N(Cc2cccs2)C(=O)Cn2nnc3ccccc32)CC1	0	0	-	-	0	0
CC1(C)Cc2ccccc2C2CC(O)C(=O)N21 (configuration not stated)	0	0	0	0	0	0
Cc1ccc(O)c(C(=O)c2cc(C#N)c(=O)n(-c3c(C)n(C)n(-c4ccccc4)c3=O)c2)c1	0	0	0	79.4	0	0
CCC(C)[C@H](NC(=O)NCc1cccs1)C(=O)O (some centres not stated)	0	0	0	0	0	0
CC1CCN(S(=O)(=O)c2ccc(S(=O)(=O)NCC3COCCO3)cc2)CC1 (configuration not stated)	0	0	0	0	0	60.2
Cc1ccc(-c2csc3ncnc(N4CCN(C(=O)c5ccccc5)CC4)c23)cc1	0	79	0	0	0	73
Cc1ccc2c(CN3CCCc4ccccc43)cc(=O)oc2c1C	0	0	0	57	0	0
O=C(Nc1nnc(-c2ccccc2Cl)o1)c1nc2ccccc2s1	0	0	-4.5	0	0	69
O=C(Cc1cccc2ccccc12)Nc1ccc(-c2cc3ccccc3oc2=O)cc1	0	0	0	0	0	0
COCCNC(=O)CNS(=O)(=O)c1ccc2nc(C)sc2c1	0	0	0	0	0	0
SMILES	CYP2C9 activ	CYP2C9 inhib	Cav3 T inh	HIV Rev-RRE inh	CYP2C19 act	CYP2C19 inhib
O=S(Cc1ccccc1)CC(O)(c1ccc(Cl)cc1)c1ccc(Cl)cc1 (configuration not stated)	0	0	0	0	0	85
O=C(NCCCn1ccnc1)c1ccc(Cl)c(S(=O)(=O)N2CCOCC2)c1	0	96.8	0	0	0	0
COc1cccc(C(=O)NCCn2ccc3ccccc32)c1	0	0	0	-	0	79
COc1ccccc1-c1cc(C(=O)N/N=C/c2sccc2C)c2ccccc2n1	0	75	0	0	0	0
COc1ccc(-c2cc(C(F)(F)F)nc(SCCC(=O)N3CCOCC3)n2)cc1	0	0	0	0	0	0
CC1Cc2ccccc2N1C(=O)CN1CCc2ccccc2C1 (configuration not stated)	0	0	0	-	0	92
Nn1c(SC/C=C/c2ccccc2)nnc1-c1cccnc1	0	0	0	0	0	0
O/N=C(\COc1ccccc1O)c1ccccc1	0	0	0	0	0	93

Compound activity from PubChem.
